# Laboratory results as given in ChEMBL document CHEMBL1781928, “Thiazolylmethyl ortho-substituted phenyl glucoside library as novel C-aryl glucoside SGLT2 inhibitors” (Eur J Med Chem, 2011).
# Target: T1, Sodium/glucose cotransporter 2 (Homo sapiens, UniProt P31639)
# T1 sequence (P31639 whole entry): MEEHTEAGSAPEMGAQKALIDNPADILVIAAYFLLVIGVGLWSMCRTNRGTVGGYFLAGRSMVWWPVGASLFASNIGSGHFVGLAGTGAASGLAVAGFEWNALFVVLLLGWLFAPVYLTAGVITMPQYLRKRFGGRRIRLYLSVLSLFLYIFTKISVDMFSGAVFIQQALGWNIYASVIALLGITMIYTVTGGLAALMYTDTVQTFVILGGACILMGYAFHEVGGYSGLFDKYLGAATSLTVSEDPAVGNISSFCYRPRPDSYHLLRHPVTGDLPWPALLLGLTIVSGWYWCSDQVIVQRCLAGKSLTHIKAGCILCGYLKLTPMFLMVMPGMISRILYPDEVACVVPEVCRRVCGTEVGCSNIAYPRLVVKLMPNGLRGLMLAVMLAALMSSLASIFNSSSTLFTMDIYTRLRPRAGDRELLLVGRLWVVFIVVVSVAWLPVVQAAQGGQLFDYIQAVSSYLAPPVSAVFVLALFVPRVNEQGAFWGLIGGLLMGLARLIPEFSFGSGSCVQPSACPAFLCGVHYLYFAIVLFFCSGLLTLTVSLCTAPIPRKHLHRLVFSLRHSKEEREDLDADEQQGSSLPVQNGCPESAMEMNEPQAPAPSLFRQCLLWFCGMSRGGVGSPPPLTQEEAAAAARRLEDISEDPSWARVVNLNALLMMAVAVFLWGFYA
# Experiment: Inhibition of human SGLT2 expressed in CHO cells assessed as [14C]-alpha-methyl-D-glucopyranoside uptake after 2 hrs by liquid scintillation counter
# Assay type: cell-based
# How it was run: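 hSGLT2 cDNA from adult kidney, stably transfected into CHO cells. They were pretreated 10 min at 37 °C in choline-chloride buffer (pH 7.4), then taken up 2 h at 37 °C in NaCl buffer with 1 mM unlabeled AMG plus ¹⁴C-AMG (8 uM) and inhibitor or DMSO. Two washes in buffer containing 10 mM AMG. IC₅₀ by nonlinear regression.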
row,SMILES,IC50 [nM]
1,COc1cc(Cl)c(Cc2ncc(-c3cccs3)s2)cc1[C@@H]1O[C@H](CO)[C@@H](O)[C@H](O)[C@H]1O,1.59
2,CCOc1cc(Cl)c(Cc2ncc(-c3ccsc3)s2)cc1[C@@H]1O[C@H](CO)[C@@H](O)[C@H](O)[C@H]1O,1.18
3,CN(C)CCOc1cc(Cl)c(Cc2ncc(-c3ccco3)s2)cc1[C@@H]1O[C@H](CO)[C@@H](O)[C@H](O)[C@H]1O,713
4,OCc1cc(Cl)c(Cc2ncc(-c3ccoc3)s2)cc1[C@@H]1O[C@H](CO)[C@@H](O)[C@H](O)[C@H]1O,20.5
5,OCc1cc(Cl)c(Cc2ncc(-c3cccs3)s2)cc1[C@@H]1O[C@H](CO)[C@@H](O)[C@H](O)[C@H]1O,5.88
6,OCc1cc(Cl)c(Cc2ncc(-c3ccsc3)s2)cc1[C@@H]1O[C@H](CO)[C@@H](O)[C@H](O)[C@H]1O,2.23
7,C=CCOCc1cc(Cl)c(Cc2ncc(-c3ccoc3)s2)cc1[C@@H]1O[C@H](CO)[C@@H](O)[C@H](O)[C@H]1O,38.7
8,C=CCOCc1cc(Cl)c(Cc2ncc(-c3cccs3)s2)cc1[C@@H]1O[C@H](CO)[C@@H](O)[C@H](O)[C@H]1O,16.2
9,C=CCOCc1cc(Cl)c(Cc2ncc(-c3ccsc3)s2)cc1[C@@H]1O[C@H](CO)[C@@H](O)[C@H](O)[C@H]1O,10
10,OC[C@H]1O[C@@H](c2cc(Cc3ncc(-c4ccc(F)cc4)s3)c(Cl)cc2F)[C@H](O)[C@@H](O)[C@@H]1O,27.4

# Further lines, results first:
row,IC50 [nM],SMILES
1,17.5,C=CCOCc1cc(Cl)c(Cc2ncc(-c3ccco3)s2)cc1[C@@H]1O[C@H](CO)[C@@H](O)[C@H](O)[C@H]1O
2,2.15,COc1cc(Cl)c(Cc2ncc(-c3ccco3)s2)cc1[C@@H]1O[C@H](CO)[C@@H](O)[C@H](O)[C@H]1O
3,21.6,CCCOc1cc(Cl)c(Cc2ncc(-c3ccco3)s2)cc1[C@@H]1O[C@H](CO)[C@@H](O)[C@H](O)[C@H]1O
4,2.23,C#CCOc1cc(Cl)c(Cc2ncc(-c3ccco3)s2)cc1[C@@H]1O[C@H](CO)[C@@H](O)[C@H](O)[C@H]1O
5,32.8,C=CCCOc1cc(Cl)c(Cc2ncc(-c3ccco3)s2)cc1[C@@H]1O[C@H](CO)[C@@H](O)[C@H](O)[C@H]1O
6,5.81,OCc1cc(Cl)c(Cc2ncc(-c3ccco3)s2)cc1[C@@H]1O[C@H](CO)[C@@H](O)[C@H](O)[C@H]1O
7,2.24,OC[C@H]1O[C@@H](c2cc(Cc3ncc(-c4ccco4)s3)c(Cl)cc2Cl)[C@H](O)[C@@H](O)[C@@H]1O
